Tested on: HL-60
Experiment: Growth inhibition of human HL60 cells after 72 hrs by trypan blue staining
Assay type: functional
Conditions: HL-60, 72 h
Method in brief: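 HL-60 cells kept in RPMI-1640 with 10% heat-inactivated FBS, penicillin/streptomycin and L-glutamine at 37 °C, 5% CO2. Seeded at 4×10^4/mL in 24-well plates and exposed to a range of concentrations for 72 h. Trypan blue-positive and -negative cells were both counted. Inhibition = (1−Nt/Nc)×100%, and GI50 is the concentration giving half-maximal growth inhibition versus untreated cells.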

C=C(C)C(=O)c1ccc(OCc2nc(-c3ccccc3)cs2)cc1Cl
GI50: 6400 nM

C=C(CC)C(=O)c1ccc(OCc2nc(-c3ccc([N+](=O)[O-])cc3)cs2)cc1Cl
GI50: 800 nM

C=C(C)C(=O)c1ccc(OCc2nc(-c3ccccc3)cs2)c(C)c1C
GI50: 3400 nM

C=C(C)C(=O)c1ccc(OCc2nc(-c3ccc4ccccc4c3)cs2)cc1Cl
GI50: 2900 nM

C=C(C)C(=O)c1ccc(OCc2nc(-c3ccc4ccccc4c3)cs2)c(C)c1C
GI50: 2300 nM

C=C(CC)C(=O)c1ccc(OCc2nc(-c3ccc(C(F)(F)F)cc3)cs2)c(C)c1C
GI50: 1500 nM

C=C(C)C(=O)c1ccc(OCc2nc(-c3ccc([N+](=O)[O-])cc3)cs2)c(C)c1C
GI50: 5100 nM

C=C(CC)C(=O)c1ccc(OCc2nc(-c3ccc([N+](=O)[O-])cc3)cs2)c(C)c1C
GI50: 3600 nM

C=C(CC)C(=O)c1ccc(OCc2nc(-c3ccc4ccccc4c3)cs2)c(C)c1C
GI50: 2000 nM

C=C(C)C(=O)c1ccc(OCc2nc(-c3ccc(C(F)(F)F)cc3)cs2)c(C)c1C
GI50: 3100 nM

C=C(CC)C(=O)c1ccc(OCc2nc(-c3ccc4ccccc4c3)cs2)cc1Cl
GI50: 900 nM

C=C(C)C(=O)c1ccc(OCc2nc(-c3ccc(C(F)(F)F)cc3)cs2)cc1Cl
GI50: 1400 nM

C=C(C)C(=O)c1ccc(OCc2nc(-c3ccccc3)cs2)cc1C
GI50: 4700 nM

C=C(CC)C(=O)c1ccc(OCc2nc(-c3ccc(C(F)(F)F)cc3)cs2)c(Cl)c1Cl
GI50: 1600 nM

C=C(CC)C(=O)c1ccc(OCC(=O)O)c(Cl)c1Cl [ETHACRYNIC ACID]
GI50: 44200 nM

C=C(CC)C(=O)c1ccc(OCc2nc(-c3ccc([N+](=O)[O-])cc3)cs2)c(Cl)c1Cl
GI50: 1000 nM

C=C(CC)C(=O)c1ccc(OCc2nc(-c3ccc4ccccc4c3)cs2)c(Cl)c1Cl
GI50: 3600 nM

C=C(CC)C(=O)c1ccc(OCc2nc(-c3ccc(C(F)(F)F)cc3)cs2)cc1Cl
GI50: 2000 nM

C=C(C)C(=O)c1ccc(OCc2nc(-c3ccc([N+](=O)[O-])cc3)cs2)cc1Cl
GI50: 5900 nM

From ChEMBL document CHEMBL1955815, “The synthesis of ethacrynic acid thiazole derivatives as glutathione S-transferase pi inhibitors” (2012)
